According to ChEMBL document CHEMBL1147907, “Structure-based discovery of new small molecule inhibitors of low molecular weight protein tyrosine phosphatase” (Eur J Med Chem, 2007):
Active and inactive are the calls of the source. The rule behind the calls is not given here.

Biological target: T1, Low molecular weight phosphotyrosine protein phosphatase (Bos taurus) (UniProt P11064)
T1 sequence (whole entry): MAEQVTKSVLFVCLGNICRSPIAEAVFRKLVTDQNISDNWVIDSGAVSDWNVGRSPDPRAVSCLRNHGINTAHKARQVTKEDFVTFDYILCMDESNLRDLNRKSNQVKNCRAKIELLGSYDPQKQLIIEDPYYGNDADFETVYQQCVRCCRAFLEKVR
Test: (§1) Inhibition of bovine low molecular weight PTP expressed in Escherichia coli […] cells
Method in brief: (§2)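 Enzyme held at 10 nM; p-nitrophenyl phosphate substrate at five final concentrations (0.4, 0.8, 1.2, 1.6, 2.0 mM) against four to five inhibitor concentrations; inhibitors kept as 100 mM DMSO stocks. Run at 37 °C in 40 mM sodium acetate pH 5.0, 150 mM NaCl, 1 mM TCEP. p-Nitrophenolate release read at 405 nm; competitive Ki derived.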

Activity | Structure (SMILES)
inactive | O=C(O)C1CSC(c2cc(Br)ccc2O)N1 (centres undefined)
inactive | O=C(O)C1CCC(CNCc2ccncc2)CC1 (centres undefined)
inactive | O=C(O)c1ccc2c(c1)C1C=CCC1C(C(=O)O)N2 (centres undefined)
inactive | O=C(O)c1ccc2c(c1)c1c3n2CCNC3CCC1 (centres undefined)
inactive | O=C(O)CC(O)c1nc2ccccc2[nH]1 (centres undefined)
inactive | O=C(O)C1CCN(S(=O)(=O)c2cccc3nsnc23)CC1

The remaining lines, values behind:

Structure (SMILES) | Activity
O=C(O)C1CC(=O)N(C2CCCCCC2)C1 (centres undefined) | inactive
Cc1cc[n+](CCCS(=O)(=O)O)c2ccccc12 | inactive
Cc1cc(C(=S)N2CCOCC2)c(C)n1-c1ccc(C(=O)O)cc1 | inactive
CCCOc1ccc(N2C(=O)CC(N3CCC(C(=O)O)CC3)C2=O)cc1 (centres undefined) | inactive
CS(=O)(=O)N1CCN(C2=C(Cl)C(=O)c3ccccc3C2=O)CC1 | inactive
O=C(O)COc1ccc2c(c1)C(=O)CC1(CCCCC1)O2 | inactive
O=C(O)c1ccc(C2(c3ccc(C(=O)O)cc3)OC(=O)c3ccccc32)cc1 | inactive
Cc1ccc2nc(-c3cccnc3)cc(C(=O)Nc3ccc(CC(=O)O)cc3)c2c1 | inactive
Cc1ccc(N2C(=O)CC(N3CCC(C(=O)O)CC3)C2=O)cc1 (centres undefined) | inactive
CS(=O)(=O)N1CCCC(C(=O)NCc2ccccc2Cl)C1 (centres undefined) | inactive
O=[N+]([O-])c1ccc(C2=Nn3c(nnc3-c3ccccc3)SC2)cc1 | inactive
COc1ccc(CN2CCN(S(C)(=O)=O)CC2)cc1OC | inactive

Biological target: T2, Low molecular weight phosphotyrosine protein phosphatase (Bos taurus, UniProt P11064)
T2 sequence (P11064 whole entry): T1 sequence (whole entry)
Test: as §1
Method in brief: as §2

Ki | Structure (SMILES)
50 µM | O=C(O)c1ccc2c(c1)C1C=CCC1C(c1ccccc1C(F)(F)F)N2 (centres undefined)
> 1000 µM | O=C(O)c1ccc2[nH]c3c(c2c1)CCCC3
240 µM | O=C(O)c1ccc2[nH]c3c(c2c1)CSCC3
880 µM | O=C(O)Cc1ccc(C2C(=O)C3SC=CC3NC2=S)cc1 (centres undefined)
> 1000 µM | O=C(O)c1ccc2c(c1)C1C=CCC1C(c1ccccc1)N2 (centres undefined)
9 µM | O=C(O)c1ccc2c(c1)C1C=CCC1C(c1cccc(Br)c1)N2 (centres undefined)
60 µM | O=C(O)Cc1ccc2c(c1)[nH]c1ccc(Br)cc12
910 µM | O=C(O)c1ccc(C2Nc3c(F)cc(F)cc3C3C=CCC32)cc1 (centres undefined)

Further lines, the molecule ahead of its results:

Structure (SMILES) | Ki
Cn1c(=O)oc2cc(S(=O)(=O)N3CCC(C(=O)O)CC3)ccc21 | > 1000 µM
O=C(O)CCC(=O)N1CCc2cc(S(=O)(=O)NCc3cccs3)ccc21 | > 1000 µM
O=C1N=C(Cc2cccn2-c2ccc(C(=O)O)cc2)C(=O)N1 | 11 µM
O=C(O)CCC(=O)N1N=C(c2ccccc2)CC1c1ccccc1F (centres undefined) | > 1000 µM
O=C(O)c1ccc2c(c1)C1C=CCC1C(c1cccnc1)N2 (centres undefined) | > 1000 µM
O=C(O)c1ccc(-n2nc(C(F)(F)F)c3c2CCCC3)cc1 | > 1000 µM
CCn1c2ccc(CC(=O)O)cc2c2cc(CC(=O)O)ccc21 | 170 µM
CCn1c2c(c3cc(C(=O)O)ccc31)CCCC2=O | 610 µM
